According to ChEMBL document CHEMBL1154533, “Syntheses and evaluation of glucosyl aryl thiosemicarbazide and glucosyl thiosemicarbazone derivatives as antioxidant and anti-dyslipidemic agents” (2009):

Experiments:
Design in all cases: scale not given: the % may be the effect or the level left
Rattus norvegicus [1] = test: Antidyslipidemic activity against triton-induced hyperlipidemia in Charles Foster rat assessed as reduction in total cholesterol level at 100 mg/kg, po after 18 hrs relative to control; assay type: functional
How it was run: (§1)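 Adult male Charles Foster rats (200 […] 225 g), six per group. Triton WR-1339 at 400 mg/Kg ip induced hyperlipidemia. Test compound was given at 100 mg/Kg po, suspended in 0.2% w/v gum acacia in water, at the same time as triton; vehicle controls were included. After 18 h, retro-orbital blood was taken into EDTA and plasma obtained (2500 g, 4 °C, 10 min). Plasma was diluted 1:3 in saline and TC, PL and Tg measured by standard methods. Reported as mean […] SD; Student's t-test.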

Rattus norvegicus [2] = test: Antidyslipidemic activity against triton-induced hyperlipidemia in Charles Foster rat assessed as reduction in phospholipid level at 100 mg/kg, po after 18 hrs relative to control; assay type: functional; how it was run: as §1
Rattus norvegicus [3] = test: Antidyslipidemic activity against triton-induced hyperlipidemia in Charles Foster rat assessed as reduction in triglyceride level at 100 mg/kg, po after 18 hrs relative to control; assay type: functional; how it was run: as §1
Rattus norvegicus [4] = test: Decrease in triton-induced increase in protein level in Charles Foster rat hyperlipidemia model at 100 mg/kg, po after 18 hrs relative to control; assay type: functional
Rattus norvegicus [5] = test: Antidyslipidemic activity against triton-induced inhibition of post heparin lipolytic activity in Charles Foster rat hyperlipidemia model assessed as formation of free fatty acid per mL of plasma at 100 mg/kg, po after 18 hrs relative to control; assay type: functional
How it was run: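 Triton WR-1339 rat model (400 mg/Kg ip; compound 100 mg/Kg po in gum acacia, given with triton; six rats per group). Post-heparin lipolytic activity was measured in plasma collected at 18 h. Expressed as nmol free fatty acid formed/h/mL plasma; mean ± SD.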

[6] = Antioxidant activity assessed as reduction in generation of superoxide radicals at 100 ug/mL measured as formazone formation by spectrophotometry relative to control; assay type: functional
How it was run: (§2)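 Superoxide was generated enzymatically with xanthine ([…]), xanthine oxidase (0.04 U) and nitroblue tetrazolium (320 μM) in 100 mM phosphate buffer, pH 8.2, with or without compound. Incubated 30 min at 37 °C, then stopped with glacial acetic acid. Formazone was quantified spectrophotometrically (nmol/min). Mean ± SD of six; Student's t-test.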

[7] = Antioxidant activity assessed as reduction in generation of superoxide radicals at 200 ug/mL measured as formazone formation by spectrophotometry relative to control; assay type: functional; how it was run: as §2
[8] = Antioxidant activity assessed as reduction in generation of hydroxyl radicals at 100 ug/mL measured as malondialdehyde formation by spectrophotometry relative to control; assay type: functional
[9] = Antioxidant activity assessed as reduction in generation of hydroxyl radicals at 200 ug/mL measured as malondialdehyde formation by spectrophotometry relative to control; assay type: functional
[10] = Antioxidant activity assessed as reduction in lipid peroxidation in microsomes at 100 ug/mL measured as malondialdehyde formation by spectrophotometry relative to control; assay type: functional; settings: Microsome
[11] = Antioxidant activity assessed as reduction in lipid peroxidation in microsomes at 200 ug/mL measured as malondialdehyde formation by spectrophotometry relative to control; assay type: functional; settings: Microsome
[12] = Antioxidant activity assessed as reduction in lipid peroxidation in microsomes at 200 ug/mL measured as malondialdehyde formation by spectrophotometry relative to control; settings: Microsome

Structure (SMILES)	Activity (Rattus norvegicus [1]) [%]	Activity (Rattus norvegicus [2]) [%]	Activity (Rattus norvegicus [3]) [%]	Activity (Rattus norvegicus [4]) [%]	Activity (Rattus norvegicus [5]) [%]	Activity [6] [%]	Activity [7] [%]	Activity [8] [%]	Activity [9] [%]	Activity [10] [%]	Activity [11] [%]	Activity [12] [%]
COc1ccc(NNC(=S)N[C@@H]2O[C@H](COC(C)=O)[C@@H](OC(C)=O)[C@H](OC(C)=O)[C@H]2OC(C)=O)cc1	18	12	10	18	7	21	37	15	23	28	32	–
CC(=O)OC[C@H]1O[C@@H](NC(=S)N/N=C(\C)c2cc(C)ccc2C)[C@H](OC(C)=O)[C@@H](OC(C)=O)[C@@H]1OC(C)=O	18	18	17	12	10	20	30	16	29	16	26	–
CC(=O)OC[C@H]1O[C@@H](NC(=S)N/N=C(\C)c2cccc(N)c2)[C@H](OC(C)=O)[C@@H](OC(C)=O)[C@@H]1OC(C)=O	16	15	13	20	9	23	38	20	38	19	35	–
CC(=O)OC[C@H]1O[C@@H](NC(=S)N/N=C/c2ccc([N+](=O)[O-])cc2)[C@H](OC(C)=O)[C@@H](OC(C)=O)[C@@H]1OC(C)=O	19	14	11	22	13	13	23	17	23	18	31	–
CC(=O)OC[C@H]1O[C@@H](NC(=S)NNc2ccc(F)cc2F)[C@H](OC(C)=O)[C@@H](OC(C)=O)[C@@H]1OC(C)=O	24	25	25	20	23	16	27	20	35	24	31	–
CC(=O)OC[C@H]1O[C@@H](NC(=S)NNc2ccc(F)cc2)[C@H](OC(C)=O)[C@@H](OC(C)=O)[C@@H]1OC(C)=O	13	14	9	18	14	15	29	22	36	22	34	–
CC(=O)OC[C@H]1O[C@@H](NC(=S)NNc2ccccc2)[C@H](OC(C)=O)[C@@H](OC(C)=O)[C@@H]1OC(C)=O	11	10	9	16	8	19	32	25	42	23	39	–
CC(=O)OC[C@H]1O[C@@H](NC(=S)N/N=C(\C)c2ccc(Br)cc2)[C@H](OC(C)=O)[C@@H](OC(C)=O)[C@@H]1OC(C)=O	22	26	25	26	16	21	33	14	24	16	29	–
CC(=O)OC[C@H]1O[C@@H](NC(=S)NNc2ccc([N+](=O)[O-])cc2[N+](=O)[O-])[C@H](OC(C)=O)[C@@H](OC(C)=O)[C@@H]1OC(C)=O	13	10	8	13	17	22	28	18	26	23	36	–
CC(=O)OC[C@H]1O[C@@H](NC(=S)N/N=C/c2cccnc2)[C@H](OC(C)=O)[C@@H](OC(C)=O)[C@@H]1OC(C)=O	15	14	10	14	9	16	28	13	26	18	26	–
COc1ccc(/C=N/NC(=S)N[C@@H]2O[C@H](COC(C)=O)[C@@H](OC(C)=O)[C@H](OC(C)=O)[C@H]2OC(C)=O)cc1	17	15	10	15	8	25	33	20	34	26	35	–
Cc1c(C)c2c(c(C)c1O)CC[C@@](C)(CCC[C@H](C)CCC[C@H](C)CCCC(C)C)O2	–	–	–	–	–	–	–	–	–	–	–	53
Cc1ccc(C)c(OCCCC(C)(C)C(=O)O)c1 [GEMFIBROZIL]	38	39	37	33	34	–	–	–	–	–	–	–
Oc1ncnc2[nH]ncc12	–	–	–	–	–	77	–	–	–	–	–	–
CC(=O)OC[C@H]1O[C@@H](NC(=S)N/N=C(\C)c2cccc([N+](=O)[O-])c2)[C@H](OC(C)=O)[C@@H](OC(C)=O)[C@@H]1OC(C)=O	23	19	18	19	10	17	33	24	35	20	30	–
CC(=O)OC[C@H]1O[C@@H](NC(=S)N/N=C/c2ccc(Cl)cc2)[C@H](OC(C)=O)[C@@H](OC(C)=O)[C@@H]1OC(C)=O	14	6	10	22	12	16	25	13	19	23	33	–
CC(=O)OC[C@H]1O[C@@H](NC(=S)N/N=C/c2ccc([N+](=O)[O-])s2)[C@H](OC(C)=O)[C@@H](OC(C)=O)[C@@H]1OC(C)=O	13	16	14	19	14	20	34	20	37	11	23	–
OC[C@@H](O)[C@@H](O)[C@H](O)[C@H](O)CO	–	–	–	–	–	–	–	45	–	–	–	–
CC(=O)OC[C@H]1O[C@@H](NC(=S)N/N=C/c2ccncc2)[C@H](OC(C)=O)[C@@H](OC(C)=O)[C@@H]1OC(C)=O	11	11	8	11	8	14	25	11	23	22	33	–
COc1ccc(/C(C)=N/NC(=S)N[C@@H]2O[C@H](COC(C)=O)[C@@H](OC(C)=O)[C@H](OC(C)=O)[C@H]2OC(C)=O)cc1OC	19	23	22	24	25	9	24	15	27	22	35	–
